Active and inactive are the calls of the source. No cut-off for these calls is given here.
Columns and labels:
[1] = test system: Human immunodeficiency virus 1; assay: Antiviral activity against HIV1 infected in human CEM-SS cells assessed as inhibition of virus-induced cytopathic effect after 6 days by XTT assay; format: functional, organism-based; conditions: for EC50: Human immunodeficiency virus 1, CEM-SS, 144 h
In short: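 NCI XTT-tetrazolium primary anti-HIV screen. CEM-SS cells kept in phenol red-free RPMI 1640 with 5% FBS, gentamicin and 2 mM L-glutamine; 1 × 10⁴ cells per well infected with HIV-1 RF (Haitian variant) at MOI 0.6. Compounds predissolved in DMSO, diluted in medium; AZT positive control. Quadruplicate infected wells, 6 days, 37 °C, 5% CO₂; cell growth by XTT; EC50 and maximal protection derived.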

Peritoneal macrophage [2] = assay: Antiinflammatory activity against C57BL6J mouse peritoneal macrophages assessed as inhibition of LPS-induced NO production at 30 uM incubated for 1 hr followed by stimulation with LPS for 24 hrs by Griess assay; format: functional
In short: (§1)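 Mouse peritoneal macrophages stimulated with lipopolysaccharide; nitric oxide production measured following an earlier protocol. Test compounds taken from 30 mM DMSO stocks and diluted to 1–30 μM final. Dexamethasone in DMSO served as positive control.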

Peritoneal macrophage [3] = assay: Antiinflammatory activity against C57BL6J mouse peritoneal macrophages assessed as inhibition of LPS-induced NO production incubated for 1 hr followed by stimulation with LPS for 24 hrs by Griess assay; format: functional, cell-based; in short: as §1
CEM-SS = assay: Cytotoxicity against human CEM-SS cells assessed as growth inhibition after 6 days by XTT assay; format: cell-based; conditions: 144 h
In short: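 Uninfected CEM-SS cells (1 × 10⁴ per well, duplicate wells) grown alongside the infected cultures in phenol red-free RPMI 1640 with 5% FBS, gentamicin and 2 mM L-glutamine. Compounds diluted from DMSO into medium. Incubation 6 days at 37 °C under 5% CO₂; growth estimated by XTT read-out; IC50 derived.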

SMILES | inhibition [1] | inhibition at 30 µM (Peritoneal macrophage [2]) [%] | IC50 (Peritoneal macrophage [3]) [µM] | %max [1] [%] | EC50 [1] [µM] | IC50 (CEM-SS) [µM]
CCCC[C@@H]1C(=O)C(C)=C(C)[C@]12CCC(=O)O2 | inactive | < 50 |  |  |  | 
CC(=O)CC/C=C(/C)C[C@@H]1CC(C)(C)CC1=O | inactive | < 50 |  |  |  | 
COC(=O)C(C)CCCC(C)(O)CCC1=C(C)C(=O)C(C)=C(C)C1=O (stereo not given) | inactive | < 50 |  |  |  | 
CCOC(=O)CCCCCCCCCCCC[C@]1(O)OC(=O)C(C)=C1C | inactive | < 50 |  |  |  | 
COC(=O)C(C)CCCC1(C)CCc2c(C)c(O)c(C)c(C)c2O1 (stereo not given) | inactive | < 50 |  |  |  | 
CCCCC[C@@]1(O)C(C)=C(C)C(=O)[C@H]1COCC (relative stereo) |  |  | 26 | 75 | 30 | 66
CCCCC[C@@]1(O)C(C)=C(C)C(=O)[C@H]1CO (relative stereo) |  |  | 28 | 86 | 34 | 79
CCO[C@@]1(CCCCCCCCCCCCC(=O)O)OC(=O)C(C)=C1C | inactive | < 50 |  |  |  | 
CCOC(=O)C1=CN2CC[C@]3(O)c4ccccc4N([C@H]1C)[C@H]23 | inactive | < 50 |  |  |  | 
CC1=C[C@@]2(C=C(C)[C@@H]3CC[C@@]4(C)Oc5cc(C)c(O)cc5[C@@H]2[C@@H]34)OC1=O | inactive | < 50 |  |  |  | 
C/C1=C/C2=C(CC(C)(C)C2)[C@H](C)CC[C@@H]1O | inactive | < 50 |  |  |  | 
CCCCC[C@]1(O)OC(=O)C(C)=C1C | inactive | < 50 |  |  |  | 
C/C(=C\CC[C@]1(C)C=Cc2cc(O)c(C)cc2O1)Cc1cc(C)co1 [CAPILLOBENZOPYRANOL] | inactive | < 50 |  |  |  | 
CCCC[C@@H]1C(=O)C(C)=C(C)[C@]1(O)CCC(=O)OCC | inactive |  | 24 |  |  | 
C[C@@H]1CC[C@]2(O)O[C@]13CC(C)(C)CC3=C[C@@]2(C)O | inactive | < 50 |  |  |  | 
C=C1C(=O)C(C)=C(C)[C@@]1(O)CCCCC |  | < 50 |  | 52 | 5.8 | 6.3
CCOC(=O)CC[C@]1(O)OC(=O)C(C)=C1C | inactive | < 50 |  |  |  | 
